ChEMBL document CHEMBL1122926, “Potential radiosensitizing agents. 7. 4(5)-Iodo-5(4)-nitroimidazole derivatives” (J Med Chem, 1985)

Columns and labels:
[1] = Evaluated for sensitizer enhancement ratio determined by dividing the D0 value from the control radiation survival curve by the […] from the radiation survival curve in the presence at a concentration of 0.025 mM.; format: functional
In short: (§1)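 Hypoxic asynchronous V-79 monolayers in sealed containers (95% N2/5% CO2 purge) with drug present. Irradiated at room temperature by linear accelerator, 180 rad/min, 400–2400 rad, for full survival curves by colony formation. SER is the D0 of hypoxic control cells divided by the D0 of hypoxic drug-treated cells. Drug given at maximum nontoxic 2-h concentration, up to 1 mM.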

[2] = Compound evaluated for the partition coefficient (PC); format: physicochemical; conditions: octanol/water
In short: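 Octanol/phosphate buffer (0.1 M, pH 7.4) partition, equal volumes, stirred 1 h at room temperature. Nitroimidazole concentration in each phase measured spectrophotometrically.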

[3] = Compound evaluated in vitro for the dose required to kill 50% of chinese hamster cells measured by colony formation […]; format: functional; conditions: Cricetulus griseus, read-out: ED50 (the source's name)
In short: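 Chinese hamster V-79 cells, about 200 per dish, attached 2 h in MEM + 15% fetal calf serum. Exposed to a range of drug concentrations for 2 h at 37 °C, in air or hypoxia (95% N2/5% CO2 purge, 90 min). Drug then replaced by fresh medium, 6-day incubation, colonies stained with methylene blue and counted. ED50 read from concentration vs. percent survival graphs.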

[4] = Evaluated for sensitizer enhancement ratio determined by dividing the D0 value from the control radiation survival curve by the […] from the radiation survival curve in the presence at a concentration of 1.0 mM.
[5] = Evaluated for sensitizer enhancement ratio determined by dividing the D0 value from the control radiation survival curve by the […] from the radiation survival curve in the presence at a concentration of 0.1 mM.; format: functional; in short: as §1
[6] = Evaluated for sensitizer enhancement ratio determined by dividing the D0 value from the control radiation survival curve by the […] from the radiation survival curve in the presence at a concentration of 0.5 mM.; format: functional; in short: as §1
[7] = Evaluated for sensitizer enhancement ratio determined by dividing the D0 value from the control radiation survival curve by the […] from the radiation survival curve in the presence at a concentration of 0.05 mM.; format: functional; in short: as §1
[8] = Evaluated for sensitizer enhancement ratio determined by dividing the D0 value from the control radiation survival curve by the […] from the radiation survival curve in the presence at a concentration of 0.25 mM.; format: functional; in short: as §1
[9] = Evaluated for sensitizer enhancement ratio determined by dividing the D0 value from the control radiation survival curve by the […] from the radiation survival curve in the presence at a concentration of 1.0 mM.; format: functional
In short: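 V-79 Chinese hamster asynchronous monolayers in MEM with 15% fetal calf serum. Cells made hypoxic in sealed containers purged with 95% N2/5% CO2 for 90 min, drug exposure 2 h. Irradiated at room temperature by linear accelerator at 180 rad/min, 400–2400 rad. Colonies counted after 6 days at 37 °C. SER = D0 of hypoxic controls / D0 of hypoxic drug-treated cells.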

CCOC(=O)Cn1cnc([N+](=O)[O-])c1I
Ratio [1]: 1.7 | PC [2]: 3.7 | EC50 [3]: 60 µM

O=C(Cn1cnc([N+](=O)[O-])c1I)NCc1ccc[n+]([O-])c1
Ratio [4]: 1.2 | PC [2]: 0.04 | EC50 [3]: > 1000 µM

CCOC(=O)Cn1cnc(I)c1[N+](=O)[O-]
PC [2]: 8.6 | Ratio [5]: 1.8 | EC50 [3]: 180 µM

Cn1cnc(I)c1[N+](=O)[O-]
Ratio [6]: 2.4 | PC [2]: 19.4 | EC50 [3]: 820 µM

Cn1cnc([N+](=O)[O-])c1I
Ratio [7]: 2.5 | PC [2]: 10.1 | EC50 [3]: 140 µM

O=C(Cn1cnc([N+](=O)[O-])c1I)NCc1cccnc1
PC [2]: 2.9 | Ratio [8]: 1.5 | EC50 [3]: 650 µM

COCC(O)Cn1cnc([N+](=O)[O-])c1I (stereo not given)
PC [2]: 2.6 | Ratio [5]: 1.6 | EC50 [3]: 170 µM

O=[N+]([O-])c1[nH]cnc1I
Ratio [9]: 1.1 | PC [2]: 1.9 | EC50 [3]: > 1000 µM

O=C(Cn1cnc(I)c1[N+](=O)[O-])NCc1cccnc1
PC [2]: 7.6 | Ratio [5]: 1.7 | EC50 [3]: 180 µM

COCC(O)Cn1cnc(I)c1[N+](=O)[O-] (stereo not given)
PC [2]: 7.8 | Ratio [5]: 1.4 | EC50 [3]: 480 µM
